{"source": "ChEMBL document CHEMBL2401654", "about": "“Synthesis, characterization, and biological assessment of the four stereoisomers of the H(3) receptor antagonist 5-fluoro-2-methyl-N-[2-methyl-4-(2-methyl[1,3']bipyrrolidinyl-1'-yl)phenyl]benzamide” (Bioorg Med Chem Lett, 2013)", "key": {"[1]": {"assay": "Half life in C57BL/6 mouse brain at 2 mg/kg, iv", "type": "ADME, organism-based", "design": "dose 2 mg/kg, route intravenous", "in_short": "(§1)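 Male C57BL/6 mice received a single intravenous dose of 2 mg/kg, formulated at 1 mg/mL in 50% 1-methyl-2-pyrrolidinone in saline. Plasma and brain concentrations were followed to derive PK parameters. Brain to plasma ratio was calculated from AUC.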"}, "[2]": {"assay": "AUC (0 to infinity) in C57BL/6 mouse brain at 10 mg/kg, po", "type": "ADME, organism-based", "design": "time infinity, dose 10 mg/kg, route oral", "in_short": "(§2)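 Male C57BL/6 mice were dosed orally at 10 mg/kg, formulated at 1 mg/mL in 5% DMSO/0.5% MC/0.2% tween 80. Plasma and brain were sampled for PK parameters. Brain to plasma ratio was based on AUC0-24.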"}, "[3]": {"assay": "Half life in C57BL/6 mouse plasma at 2 mg/kg, iv", "type": "ADME, organism-based", "design": "dose 2 mg/kg, route intravenous", "in_short": "as §1"}, "[4]": {"assay": "AUC (0 to infinity) in C57BL/6 mouse plasma at 10 mg/kg, po", "type": "ADME, organism-based", "design": "time infinity, dose 10 mg/kg, route oral", "in_short": "as §2"}, "[5]": {"assay": "AUC (0 to infinity) in C57BL/6 mouse brain at 2 mg/kg, iv", "type": "ADME, organism-based", "design": "time infinity, dose 2 mg/kg, route intravenous", "in_short": "as §1"}, "[6]": {"assay": "AUC (0 to infinity) in C57BL/6 mouse plasma at 2 mg/kg, iv", "type": "ADME, organism-based", "design": "time infinity, dose 2 mg/kg, route intravenous", "in_short": "as §1"}, "[7]": {"assay": "Tmax in C57BL/6 mouse brain at 10 mg/kg, po", "type": "ADME, organism-based", "design": "dose 10 mg/kg, route oral", "in_short": "as §2"}, "[8]": {"assay": "Tmax in C57BL/6 mouse plasma at 10 mg/kg, po", "type": "ADME, organism-based", "design": "dose 10 mg/kg, route oral", "in_short": "as §2"}, "[9]": {"assay": "Tmax in C57BL/6 mouse brain at 2 mg/kg, iv", "type": "ADME, organism-based", "design": "dose 2 mg/kg, route intravenous", "in_short": "as §1"}, "[10]": {"assay": "Tmax in C57BL/6 mouse plasma at 2 mg/kg, iv", "type": "ADME, organism-based", "design": "dose 2 mg/kg, route intravenous", "in_short": "as §1"}, "[11]": {"assay": "Cmax in C57BL/6 mouse plasma at 10 mg/kg, po", "type": "ADME, organism-based", "design": "dose 10 mg/kg, route oral", "in_short": "as §2"}, "[12]": {"assay": "Cmax in C57BL/6 mouse brain at 10 mg/kg, po", "type": "ADME, organism-based", "design": "dose 10 mg/kg, route oral", "in_short": "as §2"}, "[13]": {"assay": "Cmax in C57BL/6 mouse plasma at 2 mg/kg, iv", "type": "ADME, organism-based", "design": "dose 2 mg/kg, route intravenous", "in_short": "as §1"}, "[14]": {"assay": "Cmax in C57BL/6 mouse brain at 2 mg/kg, iv", "type": "ADME, organism-based", "design": "dose 2 mg/kg, route intravenous", "in_short": "as §1"}, "[15]": {"assay": "Drug metabolism in rat liver microsomes at 5 uM after 20 mins", "type": "ADME, Microsome", "details": "read-out: Drug metabolism", "in_short": "(§3)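 Substrate at 5 µM incubated at 37 °C for 20 min with in-house liver microsome preparations (human, mouse or rat). Reported as the percentage of parent compound metabolized.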"}, "[16]": {"assay": "Drug metabolism in human liver microsomes at 5 uM after 20 mins", "type": "ADME, Microsome", "details": "read-out: Drug metabolism", "in_short": "as §3"}, "[17]": {"assay": "Drug metabolism in mouse liver microsomes at 5 uM after 20 mins", "type": "ADME, Microsome", "details": "read-out: Drug metabolism", "in_short": "as §3"}, "Histamine H3 receptor [18]": {"biological_target": "Histamine H3 receptor (Rattus norvegicus, UniProt Q9QYN8)", "sequence (Q9QYN8 whole entry)": "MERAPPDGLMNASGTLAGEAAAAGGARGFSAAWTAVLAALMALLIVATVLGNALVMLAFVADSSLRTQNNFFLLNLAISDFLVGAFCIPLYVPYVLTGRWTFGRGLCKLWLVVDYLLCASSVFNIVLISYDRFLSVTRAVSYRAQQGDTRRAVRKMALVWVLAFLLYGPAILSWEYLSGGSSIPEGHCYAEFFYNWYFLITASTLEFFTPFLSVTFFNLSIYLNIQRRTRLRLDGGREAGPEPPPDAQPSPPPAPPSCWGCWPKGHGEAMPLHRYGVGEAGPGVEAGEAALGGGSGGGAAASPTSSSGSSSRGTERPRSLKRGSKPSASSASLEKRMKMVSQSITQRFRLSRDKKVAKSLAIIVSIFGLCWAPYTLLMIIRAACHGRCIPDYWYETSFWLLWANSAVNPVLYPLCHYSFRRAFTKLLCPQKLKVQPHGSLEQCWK", "assay": "Displacement of [3H]N-alpha-methylhistamine from recombinant rat histamine H3 receptor transfected in CHO cell membranes after 1 hr by scintillation counting analysis", "design": "species or system Membrane", "in_short": "(§4)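 Radioligand displacement of [3H]N-α-methylhistamine using membranes from CHO cells stably transfected with recombinant human or rat H3 receptor. Ki is presented as a range of multiple experiments (n ≥ 3).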"}, "Histamine H3 receptor [19]": {"biological_target": "Histamine H3 receptor (Homo sapiens, UniProt Q9Y5N1)", "sequence (Q9Y5N1 whole entry)": "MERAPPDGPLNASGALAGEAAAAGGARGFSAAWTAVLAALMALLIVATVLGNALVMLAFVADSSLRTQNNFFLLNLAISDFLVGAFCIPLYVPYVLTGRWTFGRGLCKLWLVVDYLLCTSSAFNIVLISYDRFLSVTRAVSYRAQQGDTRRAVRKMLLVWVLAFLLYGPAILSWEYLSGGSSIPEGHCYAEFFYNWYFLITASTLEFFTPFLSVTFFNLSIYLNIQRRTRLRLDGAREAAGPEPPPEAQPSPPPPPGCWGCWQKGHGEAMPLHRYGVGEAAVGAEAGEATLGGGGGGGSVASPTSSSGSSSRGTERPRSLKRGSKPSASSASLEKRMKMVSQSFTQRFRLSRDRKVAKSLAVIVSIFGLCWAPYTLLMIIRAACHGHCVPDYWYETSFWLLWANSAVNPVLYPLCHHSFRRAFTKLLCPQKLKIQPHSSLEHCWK", "assay": "Displacement of [3H]N-alpha-methylhistamine from recombinant human histamine H3 receptor transfected in CHO cell membranes after 1 hr by scintillation counting analysis", "in_short": "as §4"}, "[20]": {"assay": "Partition coefficient, log P of the compound", "type": "physicochemical", "details": "octanol/water"}, "[21]": {"assay": "Distribution coefficient, log D of the compound", "type": "physicochemical", "details": "octanol/water"}, "Histamine receptor H3": {"biological_target": "Histamine receptor H3 (Macaca mulatta, UniProt Q865E1)", "sequence (Q865E1 whole entry)": "as the sequence (Q9Y5N1 whole entry) above, with D148N, A240G, V282A, A289T, T290A, V300A, H442Q counted along it", "assay": "Displacement of [3H]N-alpha-methylhistamine from recombinant rhesus monkey histamine H3 receptor transfected in CHO cell membranes after 1 hr by scintillation counting analysis"}, "[22]": {"assay": "Solubility of the compound in PBS buffer at pH 7.4", "type": "physicochemical", "in_short": "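Solubility measured in PBS at pH 7.4.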"}, "Mus musculus": {"system": "Mus musculus", "assay": "Toxicity in mouse assessed as appearance of abnormal clinical signs at 3 to 30 mg/kg, po after 1 week", "type": "organism-based", "design": "dose 3-30 mg/kg, route oral", "details": "in vivo, 168 h", "in_short": "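Behavioral safety study in mice given single oral doses of 3, 10 and 30 mg/kg. Tremors, tail pinch response, body temperature, pupil size and body weight were scored at 2 and 6 h post dose. Clinical signs were observed over one week after dosing.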"}}, "note": "pKi: −log10 of the molar value."}
{"smiles": "Cc1cc(N2CC[C@H](N3CCC[C@@H]3C)C2)ccc1NC(=O)c1cc(F)ccc1C", "values": [{"measurement": "half-life", "setting": "[1]", "result": 96, "unit": "min"}, {"measurement": "AUC(0-inf)", "setting": "[2]", "result": 18000, "unit": "ng·h/mL"}, {"measurement": "half-life", "setting": "[3]", "result": 156, "unit": "min"}, {"measurement": "AUC(0-inf)", "setting": "[4]", "result": 4000, "unit": "ng·h/mL"}, {"measurement": "AUC(0-inf)", "setting": "[5]", "result": 2600, "unit": "ng·h/mL"}, {"measurement": "AUC(0-inf)", "setting": "[6]", "result": 560, "unit": "ng·h/mL"}, {"measurement": "Tmax", "setting": "[7]", "result": 60, "unit": "min"}, {"measurement": "Tmax", "setting": "[8]", "result": 10.2, "unit": "min"}, {"measurement": "Tmax", "setting": "[9]", "result": 4.98, "unit": "min"}, {"measurement": "Tmax", "setting": "[10]", "result": 4.98, "unit": "min"}, {"measurement": "Cmax", "setting": "[11]", "result": 1310, "unit": "ng/mL"}, {"measurement": "Cmax", "setting": "[12]", "result": 4290, "unit": "ng/mL"}, {"measurement": "Cmax", "setting": "[13]", "result": 2000, "unit": "ng/mL"}, {"measurement": "Cmax", "setting": "[14]", "result": 4820, "unit": "ng/mL"}, {"measurement": "metabolised at 20 min, 5 µM", "setting": "[15]", "result": 20, "unit": "%"}, {"measurement": "metabolised at 20 min, 5 µM", "setting": "[16]", "result": 3, "unit": "%"}, {"measurement": "metabolised at 20 min, 5 µM", "setting": "[17]", "result": 19, "unit": "%"}, {"measurement": "pKi", "setting": "Histamine H3 receptor [18]", "result": 8.52}, {"measurement": "pKi", "setting": "Histamine H3 receptor [19]", "result": 8.47}, {"measurement": "logP", "setting": "[20]", "result": 3.55}, {"measurement": "logD", "setting": "[21]", "result": 2.09}, {"measurement": "pKi", "setting": "Histamine receptor H3", "result": 8.60}, {"measurement": "solubility", "setting": "[22]", "result": 293, "unit": "µg/mL"}, {"measurement": "Activity", "setting": "Mus musculus", "result": "Non-toxic"}]}
